Test results published in ChEMBL document CHEMBL1157882, “Novel 2-[(benzylamino)methyl]pyrrolidine-3,4-diol derivatives as alpha-mannosidase inhibitors and with antitumor activities against hematological and solid malignancies” (Bioorg Med Chem, 2010).
Active and inactive are the calls of the source. No cut-off for these calls is given here.

How the values were obtained:
Jurkat [1] = assay: Cytotoxicity in human Jurkat cells overexpressing Bcl2 assessed as cell death at 2 uM after 72 hrs by propidium iodide-staining based flow cytometry; format: functional
In short: (§1)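 Jurkat T cells stably overexpressing Bcl-2, plus vector controls, in RPMI-1640 with 10% FBS. Seeded at 4×10⁴ per well and treated for 72 h with 40 µM etoposide, 2 µM doxorubicin or 50 µM compound. Dead cells counted by propidium iodide staining and flow cytometry; means of triplicates with SD.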

U-266 = assay: Cytotoxicity against human U266 cells after 72 hrs by colorimetric assay; format: functional, cell-based
In short: (§2)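 Cells grown in McCoy's medium (adherent lines) or RPMI-1640 (U266), each with 10% FBS, L-glutamine and antibiotics, at 37 °C in 5% CO₂. Compound dissolved as a 100 mM DMSO stock, final DMSO ≤0.4%. Cells were exposed for 72 h across a 10^-2 to 400 µM range. Viability was read by CellTiter 96 Aqueous (2–4 h incubation, absorbance 490 nm). Triplicate wells; IC50 from curve fitting.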

Bos taurus = organism: Bos taurus; assay: Inhibition of beta-N-acetylglucosaminidase from bovine kidney at pH 4; parameters: concentration or dose not given beside the values; conditions: concentration not given here
[2] = target: Glucoamylase (Aspergillus niger) (UniProt P69328); assay: Inhibition of amyloglucosidase from Aspergillus niger at 1 mM at pH 5
Chain of Glucoamylase (Aspergillus niger) (P69328 whole entry): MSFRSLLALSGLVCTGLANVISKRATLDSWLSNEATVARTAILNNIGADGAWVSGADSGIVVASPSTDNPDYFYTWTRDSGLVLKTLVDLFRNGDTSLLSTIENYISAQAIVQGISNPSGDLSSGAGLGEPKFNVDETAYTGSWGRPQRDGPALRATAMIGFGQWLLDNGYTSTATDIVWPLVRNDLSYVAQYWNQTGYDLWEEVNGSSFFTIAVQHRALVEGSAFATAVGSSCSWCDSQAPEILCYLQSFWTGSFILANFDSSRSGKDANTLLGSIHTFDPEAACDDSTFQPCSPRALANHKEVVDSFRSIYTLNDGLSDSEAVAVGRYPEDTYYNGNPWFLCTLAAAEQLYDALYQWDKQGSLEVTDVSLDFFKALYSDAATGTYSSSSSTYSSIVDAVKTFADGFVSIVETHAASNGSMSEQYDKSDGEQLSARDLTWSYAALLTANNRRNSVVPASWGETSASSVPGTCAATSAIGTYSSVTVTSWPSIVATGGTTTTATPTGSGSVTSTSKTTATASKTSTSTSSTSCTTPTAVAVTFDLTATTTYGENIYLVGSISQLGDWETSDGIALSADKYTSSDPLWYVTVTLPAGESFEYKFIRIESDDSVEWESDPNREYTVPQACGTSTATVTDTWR
In short: (§3)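 Glycosidase panel of commercial enzymes assayed at each enzyme's optimal pH with compound at 1 mM; percentage inhibition of enzyme activity calculated.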

Jurkat [3] = assay: Cytotoxicity against human Jurkat cells after 72 hrs by colorimetric assay; format: functional, cell-based
SK-BR-3 = assay: Cytotoxicity against human SKBR3 cells after 72 hrs by colorimetric assay; format: functional, cell-based; in short: as §2
MCF7 = assay: Cytotoxicity against human MCF7 cells after 72 hrs by colorimetric assay; format: functional, cell-based; in short: as §2
BT-474 = assay: Cytotoxicity against human BT474 cells after 72 hrs by colorimetric assay; format: functional, cell-based; in short: as §2
Aspergillus niger = assay: Inhibition of beta-xylosidase from Aspergillus niger at pH 5; parameters: concentration or dose not given beside the values; conditions: concentration not given here
Prunus dulcis = assay: Inhibition of beta-glucosidase from almond at 1 mM at pH 5; in short: as §3
Oryza sativa = assay: Inhibition of alpha-glucosidase from rice at 1 mM at pH 4; in short: as §3
[4] = target: Alpha-galactosidase (Coffea arabica) (UniProt Q42656); assay: Inhibition of alpha-galactosidase from coffee beans at 1 mM at pH 6; in short: as §3
Chain of Alpha-galactosidase (Coffea arabica) (Q42656 16-378 limits assumed): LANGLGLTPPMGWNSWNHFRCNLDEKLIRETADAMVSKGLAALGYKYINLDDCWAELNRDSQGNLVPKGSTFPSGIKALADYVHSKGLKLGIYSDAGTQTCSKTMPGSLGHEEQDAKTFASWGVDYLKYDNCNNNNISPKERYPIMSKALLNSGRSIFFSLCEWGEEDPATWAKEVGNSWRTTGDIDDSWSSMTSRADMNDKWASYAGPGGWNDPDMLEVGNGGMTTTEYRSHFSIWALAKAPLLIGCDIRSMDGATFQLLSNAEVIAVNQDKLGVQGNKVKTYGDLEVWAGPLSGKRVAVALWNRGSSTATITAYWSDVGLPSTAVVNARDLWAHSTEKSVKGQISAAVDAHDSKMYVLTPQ

[5] = target: Beta-galactosidase (Escherichia coli) (UniProt Q8VNN2); assay: Inhibition of beta-galactosidase from Escherichia coli at 1 mM at pH 7; in short: as §3
Chain of Beta-galactosidase (Escherichia coli) (Q8VNN2 whole entry, looked up): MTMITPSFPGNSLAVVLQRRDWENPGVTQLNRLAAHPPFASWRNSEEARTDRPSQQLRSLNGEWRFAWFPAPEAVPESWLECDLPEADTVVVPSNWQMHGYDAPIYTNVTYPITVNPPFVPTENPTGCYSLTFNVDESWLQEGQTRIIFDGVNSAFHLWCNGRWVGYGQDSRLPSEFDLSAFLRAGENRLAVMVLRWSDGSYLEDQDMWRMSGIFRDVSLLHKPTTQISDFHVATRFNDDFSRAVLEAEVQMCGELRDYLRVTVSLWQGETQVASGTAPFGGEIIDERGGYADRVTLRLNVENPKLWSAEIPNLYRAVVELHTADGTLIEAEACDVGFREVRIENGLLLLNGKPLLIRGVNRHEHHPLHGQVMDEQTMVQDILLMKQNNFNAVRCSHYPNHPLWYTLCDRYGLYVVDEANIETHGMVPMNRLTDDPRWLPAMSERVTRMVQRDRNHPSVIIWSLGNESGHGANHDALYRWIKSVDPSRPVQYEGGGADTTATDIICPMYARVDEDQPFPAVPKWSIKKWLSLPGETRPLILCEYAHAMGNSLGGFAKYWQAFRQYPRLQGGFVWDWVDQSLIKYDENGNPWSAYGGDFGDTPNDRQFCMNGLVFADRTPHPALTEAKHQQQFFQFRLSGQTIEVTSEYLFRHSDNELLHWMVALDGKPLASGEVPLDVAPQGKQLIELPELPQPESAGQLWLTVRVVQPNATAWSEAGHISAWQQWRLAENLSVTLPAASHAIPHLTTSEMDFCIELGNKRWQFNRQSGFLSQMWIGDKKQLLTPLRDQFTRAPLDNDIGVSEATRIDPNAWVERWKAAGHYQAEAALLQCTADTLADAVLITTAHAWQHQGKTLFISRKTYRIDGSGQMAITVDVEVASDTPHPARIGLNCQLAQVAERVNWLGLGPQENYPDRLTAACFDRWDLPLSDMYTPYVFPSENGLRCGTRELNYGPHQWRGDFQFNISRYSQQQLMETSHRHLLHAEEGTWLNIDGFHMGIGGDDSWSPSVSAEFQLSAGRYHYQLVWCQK

A549 = assay: Cytotoxicity against human A549 cells after 72 hrs by colorimetric assay; format: functional, cell-based; in short: as §2
PC-3 = assay: Cytotoxicity against human PC3 cells after 72 hrs by colorimetric assay; format: functional, cell-based; in short: as §2
[6] = target: T1, Beta-galactosidase (Aspergillus oryzae) (UniProt Q2U7N3); assay: Inhibition of beta-galactosidase from Aspergillus oryzae at 1 mM at pH 4; in short: as §3
T1 sequence (whole entry): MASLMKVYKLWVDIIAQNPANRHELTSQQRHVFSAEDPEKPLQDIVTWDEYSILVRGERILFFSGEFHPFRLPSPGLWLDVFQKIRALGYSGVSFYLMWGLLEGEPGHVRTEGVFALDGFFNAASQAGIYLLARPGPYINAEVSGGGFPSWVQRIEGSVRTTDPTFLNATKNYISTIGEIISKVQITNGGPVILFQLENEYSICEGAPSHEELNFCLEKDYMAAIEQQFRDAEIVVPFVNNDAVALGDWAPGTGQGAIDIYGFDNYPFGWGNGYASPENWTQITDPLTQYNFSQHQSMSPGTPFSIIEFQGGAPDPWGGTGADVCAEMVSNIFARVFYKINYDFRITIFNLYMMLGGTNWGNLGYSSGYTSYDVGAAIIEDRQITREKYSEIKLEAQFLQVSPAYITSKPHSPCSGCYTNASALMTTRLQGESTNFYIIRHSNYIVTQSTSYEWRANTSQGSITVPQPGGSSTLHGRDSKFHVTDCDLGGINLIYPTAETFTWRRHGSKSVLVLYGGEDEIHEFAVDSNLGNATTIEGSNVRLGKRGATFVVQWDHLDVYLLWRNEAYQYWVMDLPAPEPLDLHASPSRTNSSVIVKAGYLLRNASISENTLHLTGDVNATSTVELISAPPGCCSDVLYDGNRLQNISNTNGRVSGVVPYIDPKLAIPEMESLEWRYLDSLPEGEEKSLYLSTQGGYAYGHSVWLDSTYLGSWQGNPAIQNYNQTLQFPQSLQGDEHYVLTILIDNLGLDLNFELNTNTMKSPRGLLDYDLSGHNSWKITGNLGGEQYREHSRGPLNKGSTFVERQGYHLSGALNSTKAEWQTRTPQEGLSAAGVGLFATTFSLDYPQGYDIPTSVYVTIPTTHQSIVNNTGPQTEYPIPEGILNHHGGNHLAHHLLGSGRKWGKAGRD

Canavalia ensiformis [7] = assay: Inhibition of alpha-mannosidase from jack bean at 1 mM at pH 5; in short: as §3
[8] = target: T2, Tissue alpha-L-fucosidase (Bos taurus) (UniProt Q2KIM0); assay: Inhibition of alpha-L-fucosidase from bovine kidney at 1 mM at pH 6; in short: as §3
T2 sequence (whole entry): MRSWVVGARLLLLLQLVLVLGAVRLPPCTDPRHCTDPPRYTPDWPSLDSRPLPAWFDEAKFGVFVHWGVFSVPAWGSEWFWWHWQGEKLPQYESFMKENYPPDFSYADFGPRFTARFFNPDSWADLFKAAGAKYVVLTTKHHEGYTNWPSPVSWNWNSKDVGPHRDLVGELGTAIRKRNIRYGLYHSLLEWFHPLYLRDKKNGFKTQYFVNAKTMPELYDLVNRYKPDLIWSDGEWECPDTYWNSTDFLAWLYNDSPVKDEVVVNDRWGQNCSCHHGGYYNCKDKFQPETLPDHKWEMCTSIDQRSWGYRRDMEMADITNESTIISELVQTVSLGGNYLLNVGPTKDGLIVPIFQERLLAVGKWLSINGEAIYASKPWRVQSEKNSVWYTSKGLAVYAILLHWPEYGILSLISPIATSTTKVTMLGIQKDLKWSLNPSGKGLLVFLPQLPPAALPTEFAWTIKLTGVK

Saccharomyces cerevisiae = assay: Inhibition of alpha-glucosidase from yeast at 1 mM at pH 7; in short: as §3
[9] = Cytotoxicity against human U87 cells after 72 hrs by colorimetric assay; format: functional, cell-based, U-87MG ATCC; in short: as §2
MDA-MB-231 = assay: Cytotoxicity against human MDA-MB-231 cells after 72 hrs by colorimetric assay; format: functional, cell-based; in short: as §2
Canavalia ensiformis [10] = assay: Inhibition of beta-N-acetylglucosaminidase from jack bean at pH 5; parameters: concentration or dose not given beside the values; conditions: concentration not given here
Helix pomatia = assay: Inhibition of beta-mannosidase from snail at pH 4; parameters: concentration or dose not given beside the values; conditions: concentration not given here
[11] = Inhibition of alpha-mannosidase from jack bean at pH 5; parameters: species or system Canavalia ensiformis
Jurkat [12] = assay: Cytotoxicity in human Jurkat cells overexpressing Bcl2 assessed as cell death at 40 uM after 72 hrs by propidium iodide-staining based flow cytometry; format: functional; in short: as §1
[13] = Homo sapiens, U-266, 72 h, read-out: IC50
[14] = Homo sapiens, Jurkat, 72 h, read-out: IC50
[15] = Homo sapiens, SK-BR-3, 72 h, read-out: IC50
[16] = Homo sapiens, MCF7, 72 h, read-out: IC50
[17] = Homo sapiens, BT-474, 72 h, read-out: IC50
[18] = Homo sapiens, A549, 72 h, read-out: IC50
[19] = Homo sapiens, PC-3, 72 h, read-out: IC50
[20] = Homo sapiens, U-87 MG, 72 h, read-out: IC50
[21] = Homo sapiens, MDA-MB-231, 72 h, read-out: IC50

Row | Compound | IC50 (U-266; [13]) [µM] | inhibition (Bos taurus) [%] | inhibition [2] [%] | IC50 (Jurkat [3]; [14]) [µM] | IC50 (SK-BR-3; [15]) [µM] | IC50 (MCF7; [16]) [µM] | IC50 (BT-474; [17]) [µM] | inhibition (Aspergillus niger) [%] | inhibition (Prunus dulcis) [%] | inhibition (Oryza sativa) [%] | inhibition [4] [%] | inhibition [5] [%] | inhibition [6] [%] | inhibition (Canavalia ensiformis [7]) [%] | inhibition [8] [%] | inhibition (Saccharomyces cerevisiae) [%] | inhibition (Canavalia ensiformis [10]) [%] | inhibition (Helix pomatia) [%] | IC50 [11] [µM] | Ki [11] [µM] | other results
1 | COc1cccc2c1C(=O)c1c(O)c3c(c(O)c1C2=O)C[C@@](O)(C(=O)CO)C[C@@H]3O[C@H]1C[C@H](N)[C@H](O)[C@H](C)O1 | – | – | – | – | – | – | – | – | – | – | – | – | – | – | – | – | – | – | – | – | Activity (Jurkat [1]): inactive
2 | COc1ccc([C@H](CO)NC[C@H]2NC[C@H](O)[C@@H]2O)cc1 | > 200 | < 10 | < 10 | > 200 | > 200 | > 200 | > 200 | 28 | 62 | < 10 | < 10 | < 10 | < 10 | 98 | < 10 | 41 | < 10 | < 10 | 0.8 | 0.5 | IC50 (A549; [18]): > 200 µM; IC50 (PC-3; [19]): > 200 µM; IC50 [9, 20]: > 200 µM; IC50 (MDA-MB-231; [21]): > 200 µM
3 | COc1cc([C@@H]2c3cc4c(cc3[C@@H](O[C@@H]3O[C@@H]5CO[C@@H](C)O[C@H]5[C@H](O)[C@H]3O)[C@H]3COC(=O)[C@H]23)OCO4)cc(OC)c1O | – | – | – | – | – | – | – | – | – | – | – | – | – | – | – | – | – | – | – | – | Activity (Jurkat [12]): inactive
4 | OC[C@H](NC[C@H]1NC[C@H](O)[C@@H]1O)c1ccc(OCc2ccccc2)cc1 | – | < 10 | < 10 | – | – | – | – | 45 | 40 | < 10 | < 10 | < 10 | < 10 | 99 | < 10 | 45 | < 10 | < 10 | 1.4 | 0.6 | IC50 (U-266; u-266): Not Active; IC50 (Jurkat [3]; jurkat): Not Active; IC50 (SK-BR-3; sk-br-3): Not Active; IC50 (MCF7; mcf7): Not Active; IC50 (BT-474; bt-474): Not Active; IC50 (A549; a549): Not Active; IC50 (PC-3; pc-3): Not Active; IC50 ([9]; u-87mg atcc): Not Active; IC50 (MDA-MB-231; mda-mb-231): Not Active
5 | C=CCOc1ccc([C@H](CO)NC[C@H]2NC[C@H](O)[C@@H]2O)cc1 | > 200 | < 10 | < 10 | > 200 | > 200 | > 200 | > 200 | 28 | 72 | < 10 | < 10 | < 10 | < 10 | 99 | < 10 | 41 | < 10 | < 10 | 0.9 | 0.5 | IC50 (A549; [18]): > 200 µM; IC50 (PC-3; [19]): > 200 µM; IC50 [9, 20]: > 200 µM; IC50 (MDA-MB-231; [21]): > 200 µM
6 | OC[C@H](NC[C@H]1NC[C@H](O)[C@@H]1O)c1ccc(-c2ccccc2)cc1 | > 200 | < 10 | < 10 | > 200 | > 200 | > 200 | > 200 | 50 | 20 | < 10 | < 10 | < 10 | < 10 | 99 | < 10 | 24 | < 10 | < 10 | 1.4 | 0.9 | IC50 (A549; [18]): > 200 µM; IC50 (PC-3; [19]): > 200 µM; IC50 [9, 20]: > 200 µM; IC50 (MDA-MB-231; [21]): > 200 µM
7 | OC[C@H](NC[C@H]1NC[C@H](O)[C@@H]1O)c1ccc(-c2ccsc2)cc1 | – | < 10 | < 10 | – | – | – | – | 50 | 36 | < 10 | < 10 | < 10 | < 10 | 97 | < 10 | < 10 | < 10 | < 10 | 1.1 | 0.8 | IC50 (U-266; u-266): Not Active; IC50 (Jurkat [3]; jurkat): Not Active; IC50 (SK-BR-3; sk-br-3): Not Active; IC50 (MCF7; mcf7): Not Active; IC50 (BT-474; bt-474): Not Active; IC50 (A549; a549): Not Active; IC50 (PC-3; pc-3): Not Active; IC50 ([9]; u-87mg atcc): Not Active; IC50 (MDA-MB-231; mda-mb-231): Not Active
